The species entered for series [1] is Mus musculus. The experiment in a line: Distribution of compound in mice brain was measured after 2 hr. As to conditions: in vivo.
Series [2] is filed under the species Mus musculus. The experiment in a line: Distribution of compound in mice liver was measured after 1 hr. The class given is ADME, organism-based. As to conditions: in vivo. An outline of the steps: (§1)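 Female BDF/1 mice dosed by tail-vein injection at 25 mg/kg in 5% Tween 80 containing 5% ethanol; killed 1, 2, 3, 6 and 24 h later. Liver homogenized in 50% methanol and pyridinium salt quantified by C-18 reverse-phase HPLC (linear gradient 50–70% acetonitrile). Three mice per time point; values in µg/g wet tissue.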

Series [3] is filed under the species Mus musculus. The series can be described thus: Distribution of compound in mice brain was measured after 3 hr. As to conditions: in vivo.
The species named for series [4] is Mus musculus. The experiment in a line: Distribution of compound in mice brain was measured after 24 hr r. As to conditions: in vivo.
The species named for series [5] is Mus musculus. The series can be described thus: Distribution of compound in mice liver was measured after 3 hr. It counts as ADME, organism-based. As to conditions: in vivo. The method in brief:
as §1

Series [6] is filed under the species Mus musculus. The experiment in a line: Distribution of compound in mice liver was measured after 24 hr; b=Undetected. The class given is ADME, organism-based. As to conditions: in vivo. The method in brief: as §1
Series [7] is filed under the species Mus musculus. The experiment in a line: Distribution of compound in mice liver was measured after 6 hr. It counts as ADME, organism-based. As to conditions: in vivo. An outline of the steps: as §1
Series [8] is filed under the species Mus musculus. The experiment in a line: Distribution of compound in mice liver was measured after 2 hr. It counts as ADME, organism-based. As to conditions: in vivo. The method in brief: as §1
Series [9] is filed under the species Mus musculus. The experiment in a line: Distribution of compound in mice brain was measured after 6 hr. As to conditions: in vivo.
The species entered for series [10] is Mus musculus. The series can be described thus: Distribution of compound in mice brain was measured after 1 hr. As to conditions: in vivo.
For series [11], the species on record is Mus musculus. The experiment in a line: In vitro oxidation of compound to its pyridinium salt (3) in presence of mouse liver homogenate. The class given is ADME. The method in brief:
(§2)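 Dihydropyridine ester at 5 × 10^-5 M kept at 37 °C in a UV cuvette. Media were human plasma diluted 1:1 with 50 mM phosphate buffer pH 7.4, mouse liver homogenate (20 mg/mL) or mouse brain homogenate (40 mg/mL) in the same buffer. Loss of the 360 nm dihydronicotinate absorbance was followed. Rate constant came from the slope of log disappearance.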

Series [12] can be described thus: Half-life of compound in presence of hydrogen peroxide. It counts as ADME.
Series [13] is described as follows: Half-life of compound in presence of mouse liver homogenate. It counts as ADME. The method in brief:
as §2

Series [14] in a line: In vitro oxidation of compound to its pyridinium salt (3) in presence of hydrogen peroxide. It counts as ADME.
The species named for series [15] is Mus musculus. The series can be described thus: In vitro oxidation of compound to its pyridinium salt (3) in presence of mouse brain homogenate. The class given is ADME. An outline of the steps: as §2
The nature of series [16]: Half-life of compound in presence of human plasma. The class given is ADME. The method in brief: as §2
The species named for another series is Homo sapiens. The experiment in a line: In vitro oxidation of compound to its pyridinium salt (3) in presence of human plasma. The class given is ADME. The method in brief:
as §2

A short description of series [17]: Half-life of compound in presence of mouse brain homogenate. It counts as ADME. An outline of the steps: as §2

A word on the half-life: it is the time in which the quantity being followed falls by half.

Molecules are shown by their SMILES.

`Cc1cn(C2C=CC(COC(=O)c3ccc[n+](C)c3)O2)c(=O)[nH]c1=O.[I-]` (stereo not drawn): the Concentration in the series filed under Mus musculus [1] is on record as 4.9 ug (g of wet tissue)-1; in the series filed under Mus musculus [2], 3.3 ug (g of wet tissue)-1; in the series filed under Mus musculus [3], 5.3 ug (g of wet tissue)-1; in the series filed under Mus musculus [4], 3 ug (g of wet tissue)-1; in the series listed under Mus musculus [5], 2 ug (g of wet tissue)-1; in the series listed under Mus musculus [6] it was “Undetected”. Besides, the Concentration in the series listed under Mus musculus [7] is 1.3 ug (g of wet tissue)-1; in the series listed under Mus musculus [8], 2.5 ug (g of wet tissue)-1; in the series filed under Mus musculus [9], 5.1 ug (g of wet tissue)-1; in the series filed under Mus musculus [10] it was 4.7 ug (g of wet tissue)-1.
As to `Cc1cn(C2C=CC(COC(=O)C3=CN(C)C=CC3)O2)c(=O)[nH]c1=O` (stereo not drawn), the K in the series listed under Mus musculus [11] came out at 0.000092 s⁻¹; in [14], 0.00055 s⁻¹; in the series listed under Mus musculus [15] it was 0.0000885 s⁻¹; in the series listed under Homo sapiens, 0.0000354 s⁻¹. Moreover, the half-life in series [12] is 0.35 h; in series [13] it was 2.08 h; in series [16] it was 5.42 h; in series [17], 2.17 h.
Turning to `Cc1cn([C@H]2C=C[C@@H](CO)O2)c(=O)[nH]c1=O` [STAVUDINE], the Concentration in the series listed under Mus musculus [1] is 2.5 ug (g of wet tissue)-1; in the series filed under Mus musculus [3], 2.6 ug (g of wet tissue)-1; in the series filed under Mus musculus [4], 1.2 ug (g of wet tissue)-1; in the series filed under Mus musculus [9], 2.3 ug (g of wet tissue)-1; in the series filed under Mus musculus [10] it was 2.7 ug (g of wet tissue)-1.
Regarding `C[n+]1cccc(C(=O)[O-])c1` [TRIGONELLINE], the Concentration in the series listed under Mus musculus [1] is 2.1 ug (g of wet tissue)-1; in the series filed under Mus musculus [3], 2.4 ug (g of wet tissue)-1; in the series filed under Mus musculus [4], 0.9 ug (g of wet tissue)-1; in the series listed under Mus musculus [9], 1.9 ug (g of wet tissue)-1; in the series filed under Mus musculus [10], 2.2 ug (g of wet tissue)-1.

Source of the values: ChEMBL document CHEMBL1124421, “A dihydropyridine carrier system for sustained delivery of 2',3'-dideoxynucleosides to the brain” (J Med Chem, 1989).
